The subject of one test is HCT-15. Description: Antiproliferative activity against human HCT-15 cells assessed as inhibition of cell proliferation incubated for 3 days by CellTiter-Glo Luminescent Cell Viability Assay. The test is classed as functional, cell-based. As to conditions: HCT-15, 72 h. In a few lines: (§1)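 Cancer cell lines seeded in 384-well plates on day 1; compound added on day 2 and left for 3 days. On day 5 all medium was aspirated, and viable cells were quantified by CellTiter-Glo luminescence, which measures cellular ATP. Dose-dependent effects on proliferation were determined.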

In test [1] the target is Ribosomal protein S6 kinase alpha-3 (Homo sapiens, UniProt P51812). In words: Inhibition of human RSK2 in presence of ATP.
Ribosomal protein S6 kinase alpha-3, sequence (P51812 whole entry): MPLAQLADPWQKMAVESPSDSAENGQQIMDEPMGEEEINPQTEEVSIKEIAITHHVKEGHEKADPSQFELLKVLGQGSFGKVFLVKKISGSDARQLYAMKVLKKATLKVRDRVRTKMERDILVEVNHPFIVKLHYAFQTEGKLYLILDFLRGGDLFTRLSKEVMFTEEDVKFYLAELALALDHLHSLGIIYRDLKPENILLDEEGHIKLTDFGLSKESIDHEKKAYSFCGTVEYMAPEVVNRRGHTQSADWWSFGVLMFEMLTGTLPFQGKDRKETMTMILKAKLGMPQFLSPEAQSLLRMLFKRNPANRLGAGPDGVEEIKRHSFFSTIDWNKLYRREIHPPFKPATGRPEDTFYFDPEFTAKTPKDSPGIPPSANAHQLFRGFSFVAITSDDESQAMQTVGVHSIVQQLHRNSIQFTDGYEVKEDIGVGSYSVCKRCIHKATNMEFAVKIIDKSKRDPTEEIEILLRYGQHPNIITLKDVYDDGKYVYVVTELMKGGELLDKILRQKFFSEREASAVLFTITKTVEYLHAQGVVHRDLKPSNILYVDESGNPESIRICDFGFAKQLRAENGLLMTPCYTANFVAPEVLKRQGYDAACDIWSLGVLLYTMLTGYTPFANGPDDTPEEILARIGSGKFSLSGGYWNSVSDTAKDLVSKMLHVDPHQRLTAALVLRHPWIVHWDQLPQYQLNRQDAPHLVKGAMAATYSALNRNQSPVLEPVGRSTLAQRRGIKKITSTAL
Another test has as its system NCI-H358. In words: Inhibition of anchorage independent cell growth in human NCI-H358 cells incubated for 6 days by Alamar blue reagent based fluorescence plate reader analysis. The test is classed as functional. The settings on record: NCI-H358, 144 h.
In test [2] the test system is HCT-116. Description: Antitumor activity against human HCT-116 cells xenografted in nude mouse assessed as reduction in Elk phosphorylation at S383 residue at 15 to 150 mg/kg/day administered via pump for 18 hrs by Reverse-Phase protein array analysis. As to conditions: dose 15-150 mg/kg/day. It is filed as functional, organism-based. A general note: A xenograft is tissue or cells of one species grown in another, often human tumour cells in immunodeficient mice.

Test [3] concerns the target Tyrosine-protein kinase Yes (Homo sapiens, UniProt P07947). In words: Inhibition of human YES1 assessed as inhibition constant in presence of ATP.
The test system of the next test is BT-549. In words: Antiproliferative activity against human BT-549 cells assessed as inhibition of cell proliferation incubated for 3 days by CellTiter-Glo Luminescent Cell Viability Assay. The test is classed as functional, cell-based. As to conditions: BT-549, 72 h. In a few lines: as §1
In general terms: ATP-based viability assays read luminescence as a measure of living cells.

Test [4] concerns the target Serine/threonine-protein kinase Chk2 (Homo sapiens, UniProt O96017). In words: Inhibition of human CHK2 assessed as inhibition constant in presence of ATP.
Test [5] concerns the target cGMP-dependent protein kinase 1 (Homo sapiens) (UniProt Q13976). In words: Inhibition of human PRKG1 in presence of ATP relative to control. As to conditions: concentration not given here.
In the next test the test system is Calu-6. Description: Antiproliferative activity against human Calu-6 cells assessed as inhibition of cell proliferation incubated for 3 days by CellTiter-Glo Luminescent Cell Viability Assay. It is filed as functional, cell-based. As to conditions: Calu-6, 72 h. In short, it runs like this:
as §1

For test [6], the system named is HCT-116. In words: Antitumor activity against human HCT-116 cells xenografted in nude mouse assessed as reduction in BAD phosphorylation at S136 residue at 15 to 150 mg/kg/day administered via pump for 18 hrs by Reverse-Phase protein array analysis. The settings on record: dose 15-150 mg/kg/day. The test is classed as functional, organism-based.
In the next test the test system is GTL 16 cell line. Description: Antitumor activity against human GTL-16 cell line xenografted in nude mouse assessed as tumor growth inhibition at 20 mg/kg, po administered once daily for 9 to 18 days relative to control. It is filed as functional. The settings on record: time 9-18 day, read-out: TGI. In a few lines:
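Tumor cells were implanted s.c. into the right flank of female nu/nu nude mice aged 6–8 weeks. Animals were randomized into treatment groups once tumors were established (example: day 8 postimplant, about 170 mm3, animals >22 g). Compound in 0.5% methylcellulose was given by oral gavage. Tumors were measured with calipers two to three times per week.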

For test [7], the target named is Serine/threonine-protein kinase PAK 4 (Homo sapiens, UniProt O96013).
Serine/threonine-protein kinase PAK 4, sequence (O96013 whole entry, looked up): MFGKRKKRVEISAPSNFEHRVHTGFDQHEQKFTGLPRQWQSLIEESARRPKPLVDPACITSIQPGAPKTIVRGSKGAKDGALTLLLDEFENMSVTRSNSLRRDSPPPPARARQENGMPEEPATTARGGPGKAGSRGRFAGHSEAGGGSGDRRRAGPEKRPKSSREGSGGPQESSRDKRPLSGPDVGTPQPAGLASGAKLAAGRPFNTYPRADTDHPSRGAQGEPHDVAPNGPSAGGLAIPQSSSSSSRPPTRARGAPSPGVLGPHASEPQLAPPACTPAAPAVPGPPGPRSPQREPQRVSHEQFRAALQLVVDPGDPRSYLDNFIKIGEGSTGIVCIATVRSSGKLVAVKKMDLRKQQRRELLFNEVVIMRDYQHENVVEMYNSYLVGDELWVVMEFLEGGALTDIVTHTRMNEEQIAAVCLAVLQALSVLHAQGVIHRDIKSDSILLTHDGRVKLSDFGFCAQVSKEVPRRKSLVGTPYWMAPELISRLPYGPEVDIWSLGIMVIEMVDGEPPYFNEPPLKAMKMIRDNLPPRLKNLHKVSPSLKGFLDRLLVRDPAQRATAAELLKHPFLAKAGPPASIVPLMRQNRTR
Test [8] has as its system HCT-116. In words: Induction of apoptosis in human HCT-116 cells at 100 nM measured after 48 hrs by fluorescence activated cell sorter analysis. The test is classed as functional, cell-based.
Another test relates to NCI-H526. Description: Antiproliferative activity against human NCI-H526 cells assessed as inhibition of cell proliferation incubated for 3 days by CellTiter-Glo Luminescent Cell Viability Assay. The test is classed as functional, cell-based. As to conditions: NCI-H526, 72 h. In short, it runs like this:
(§2)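 Cells of each line were plated in 384-well plates on day 1 and exposed to compound from day 2 for 3 days. On day 5 all medium was aspirated. Viable cell number was read by CellTiter-Glo luminescence, which quantifies cellular ATP.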

Another test relates to Hs-578T. In words: Antiproliferative activity against human Hs-578T cells assessed as inhibition of cell proliferation incubated for 3 days by CellTiter-Glo Luminescent Cell Viability Assay. The test is classed as functional, cell-based. As to conditions: 72 h. In a few lines:
as §1

Test [9] relates to HCT-116. Description: Antitumor activity against human HCT-116 cells xenografted in nude mouse assessed as inhibition of [3H]FLT uptake at 25 mg/kg, po administered once a day for 6 day and measured after 2 hrs post [3H]FLT administration by scintillation counter analysis relative to control. It is filed as functional. As to conditions: HCT-116, 144 h. In short, it runs like this:
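HCT116 xenograft mice (tumors 300–350 mm3, n = 5 per group) received oral vehicle or compound, with harvests on days 2, 3 and 6. Isoflurane-anesthetized mice were given [3H]FLT (15 nCi/g, i.p.) 2 h before killing. Tumor and liver were weighed, solubilized and scintillation-counted. SUV = C/(ID/W), and uptake is reported as the tumor-to-liver SUV ratio.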

In a further test the test system is HCC1954. Description: Antiproliferative activity against human HCC1954 cells assessed as inhibition of cell proliferation incubated for 3 days by CellTiter-Glo Luminescent Cell Viability Assay. The test is classed as functional, cell-based. As to conditions: HCC1954, 72 h. In a few lines: as §1
The next test relates to PANC-1. Description: Antiproliferative activity against human PANC-1 cells assessed as inhibition of cell proliferation incubated for 3 days by CellTiter-Glo Luminescent Cell Viability Assay. It is filed as functional, cell-based. As to conditions: PANC-1, 72 h. In short, it runs like this: as §2
Test [10] has as its target T1, Serine/threonine-protein kinase D1 (Homo sapiens, UniProt Q15139).
T1 sequence (Q15139 whole entry): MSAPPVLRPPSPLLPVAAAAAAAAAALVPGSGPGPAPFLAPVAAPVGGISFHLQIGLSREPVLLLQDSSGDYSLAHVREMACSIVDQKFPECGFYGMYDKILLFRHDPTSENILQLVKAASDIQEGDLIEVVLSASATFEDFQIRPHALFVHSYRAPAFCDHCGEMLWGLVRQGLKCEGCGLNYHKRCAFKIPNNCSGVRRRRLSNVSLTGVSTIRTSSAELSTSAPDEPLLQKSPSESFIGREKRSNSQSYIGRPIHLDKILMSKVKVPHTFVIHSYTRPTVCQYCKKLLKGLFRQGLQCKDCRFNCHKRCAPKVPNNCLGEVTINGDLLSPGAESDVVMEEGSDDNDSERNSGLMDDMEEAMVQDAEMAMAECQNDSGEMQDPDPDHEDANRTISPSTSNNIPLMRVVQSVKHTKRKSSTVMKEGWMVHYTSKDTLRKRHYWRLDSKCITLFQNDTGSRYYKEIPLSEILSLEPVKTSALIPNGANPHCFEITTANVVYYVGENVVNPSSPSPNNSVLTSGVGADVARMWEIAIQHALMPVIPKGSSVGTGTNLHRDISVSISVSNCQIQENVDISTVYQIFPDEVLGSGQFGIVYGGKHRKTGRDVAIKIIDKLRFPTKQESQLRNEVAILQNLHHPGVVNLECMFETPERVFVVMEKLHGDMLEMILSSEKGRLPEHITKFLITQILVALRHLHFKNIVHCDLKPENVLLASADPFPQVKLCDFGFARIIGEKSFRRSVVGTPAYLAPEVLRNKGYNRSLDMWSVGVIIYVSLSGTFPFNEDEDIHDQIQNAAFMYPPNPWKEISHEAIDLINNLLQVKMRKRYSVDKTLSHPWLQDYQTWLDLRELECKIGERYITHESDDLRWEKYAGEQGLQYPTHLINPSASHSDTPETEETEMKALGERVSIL
In words: Inhibition of human PKCmu assessed as inhibition constant in presence of ATP.

The results in this text go back to ChEMBL document CHEMBL5678802, “Small-molecule p21-activated kinase inhibitor PF-3758309 is a potent inhibitor of oncogenic signaling and tumor growth” (Proc Natl Acad Sci U S A, 2010).

pIC50, pKi: −log10 of the molar value. Activity calls are given as the source filed them. No cut-off for these calls is given here.

Serine/threonine-protein kinase Chk2, sequence (O96017 whole entry): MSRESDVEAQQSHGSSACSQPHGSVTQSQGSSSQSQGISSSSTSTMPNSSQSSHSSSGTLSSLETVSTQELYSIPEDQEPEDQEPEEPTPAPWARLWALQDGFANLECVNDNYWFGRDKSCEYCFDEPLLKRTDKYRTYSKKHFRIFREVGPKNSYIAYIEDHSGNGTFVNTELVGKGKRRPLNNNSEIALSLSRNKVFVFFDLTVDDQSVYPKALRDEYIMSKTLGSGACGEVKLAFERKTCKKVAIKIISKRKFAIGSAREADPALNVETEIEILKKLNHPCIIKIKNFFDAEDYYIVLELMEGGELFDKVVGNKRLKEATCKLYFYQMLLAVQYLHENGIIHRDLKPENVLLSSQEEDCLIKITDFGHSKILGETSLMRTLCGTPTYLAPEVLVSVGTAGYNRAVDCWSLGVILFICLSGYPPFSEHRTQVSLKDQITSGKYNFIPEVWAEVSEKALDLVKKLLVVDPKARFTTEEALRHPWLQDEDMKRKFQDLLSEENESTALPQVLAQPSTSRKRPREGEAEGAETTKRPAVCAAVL
cGMP-dependent protein kinase 1 (Homo sapiens), sequence (Q13976 whole entry): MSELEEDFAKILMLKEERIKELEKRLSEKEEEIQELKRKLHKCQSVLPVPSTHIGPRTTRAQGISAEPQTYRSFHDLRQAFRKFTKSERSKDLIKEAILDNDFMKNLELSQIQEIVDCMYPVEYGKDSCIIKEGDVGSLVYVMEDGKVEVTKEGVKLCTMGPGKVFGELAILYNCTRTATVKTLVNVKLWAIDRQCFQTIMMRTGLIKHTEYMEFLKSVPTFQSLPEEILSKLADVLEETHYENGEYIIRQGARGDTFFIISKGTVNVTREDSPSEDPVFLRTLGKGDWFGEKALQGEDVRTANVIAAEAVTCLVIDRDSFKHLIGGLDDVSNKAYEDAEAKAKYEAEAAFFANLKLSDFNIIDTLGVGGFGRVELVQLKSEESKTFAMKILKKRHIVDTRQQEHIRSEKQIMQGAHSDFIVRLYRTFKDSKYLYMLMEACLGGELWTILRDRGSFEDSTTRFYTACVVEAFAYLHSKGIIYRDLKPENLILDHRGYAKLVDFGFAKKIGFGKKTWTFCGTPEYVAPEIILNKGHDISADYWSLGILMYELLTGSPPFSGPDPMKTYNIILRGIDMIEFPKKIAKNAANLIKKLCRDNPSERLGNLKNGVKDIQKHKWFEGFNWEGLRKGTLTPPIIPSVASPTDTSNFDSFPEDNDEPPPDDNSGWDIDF
Tyrosine-protein kinase Yes, sequence (P07947 whole entry): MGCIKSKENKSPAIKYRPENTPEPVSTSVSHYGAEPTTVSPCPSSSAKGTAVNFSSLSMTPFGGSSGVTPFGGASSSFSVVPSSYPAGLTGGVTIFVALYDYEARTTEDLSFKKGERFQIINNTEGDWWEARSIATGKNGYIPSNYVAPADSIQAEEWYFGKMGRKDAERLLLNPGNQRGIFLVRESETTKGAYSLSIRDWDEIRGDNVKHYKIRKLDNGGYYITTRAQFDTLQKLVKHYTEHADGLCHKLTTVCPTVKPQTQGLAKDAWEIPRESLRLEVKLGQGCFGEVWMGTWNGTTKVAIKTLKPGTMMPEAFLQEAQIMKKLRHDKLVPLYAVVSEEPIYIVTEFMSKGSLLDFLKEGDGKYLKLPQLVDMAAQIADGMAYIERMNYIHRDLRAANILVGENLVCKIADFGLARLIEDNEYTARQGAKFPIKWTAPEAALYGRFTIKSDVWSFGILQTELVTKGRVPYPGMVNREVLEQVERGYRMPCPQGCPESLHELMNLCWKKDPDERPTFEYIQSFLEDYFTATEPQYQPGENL

Consider `Cc1nc(Nc2n[nH]c3c2CN(C(=O)N[C@H](CN(C)C)c2ccccc2)C3(C)C)c2sccc2n1` [PF-03758309], for which the pIC50 (usually the IC50 on a negative log10 scale, so that one unit is a factor of ten) is 5.00 in the test on HCT-15; 8.70 in test [1]; 8.11 with NCI-H358; 9.39 with BT-549; 8.14 with Calu-6; 8.85 with NCI-H526. In addition, the pIC50 with Hs-578T was 9.43; in the test with HCC1954, 9.48; in the test on PANC-1, 6.07. The result in the test on HCT-116 [2], with HCT-116 [6] and with HCT-116 [8] was Active. Also, the results for the pKi in test [3], in [4] and in [10] were 7.37, 8.52 and 7.68, respectively. The inhibition (as a rule, the change of the read-out against control, counted positive when it falls) in [5] was found to be 97%. Further, the inhibition in vivo at 20 mg/kg in the test on GTL 16 cell line turned out to be 28%. The same molecule had a T1/2 in [7] of 1.13 min. Also, the inhibition in vivo at 25 mg/kg in the test with HCT-116 [9] came out at 43.1%.
